In publication PMC10718296 (RSC Advances, 2023):
Like-named read-outs stand apart in the source and are kept apart here.

Tests used:
[1] = tested on: laryngeal carcinoma cell line (Hep-2); experiment: MTT-based cytotoxicity assay, Hep-2; format: cell-based, human; conditions: read-out: Anticancer (IC50) Hep-2
Method in brief: (§1)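 Cells seeded at 10 000/well in medium with 5% FBS and held 48 h at 37 °C, 5% CO₂, 100% humidity. Test compound at various concentrations added for 48 h under the same conditions, in triplicate, with compound-free medium as control. MTT (5 mg ml⁻¹ solution) added for 4 h at 37 °C, formazan dissolved in DMSO, A570 read. % inhibition = 100 − A(sample)/A(control) × 100.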

[2] = tested on: hepatocellular carcinoma cell line (HepG2); experiment: MTT-based cytotoxicity assay, HepG2; format: cell-based, human; conditions: read-out: Anticancer (IC50) HepG2
Method in brief: as §1

[3] = tested on: human skin cancer cell line (A375); experiment: MTT-based cytotoxicity assay, A375; format: cell-based
Method in brief: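 Cells seeded at 10 000/well in medium with 5% FBS, grown 48 h at 37 °C, 5% CO₂, then exposed to test compound at various concentrations (up to 100 μM) for 48 h, in triplicate; medium alone as control. MTT solution (5 mg ml⁻¹) added for 4 h at 37 °C, formazan dissolved in DMSO, absorbance read at 570 nm; inhibition % = 100 − (A sample/A control × 100).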

[4] = tested on: breast cancer cell line (MCF-7); experiment: MTT-based cytotoxicity assay, MCF-7; format: cell-based, human; conditions: read-out: Anticancer (IC50) MCF-7
Method in brief: as §1

[5] = tested on: non-cancerous normal cell (Vero); experiment: MTT-based cytotoxicity assay, normal Vero cell; conditions: for Cytotoxicity to non-cancerous cells (in words): cell viability assay up to 100 μM, Fig. 3
Method in brief: as §1

[6] = Homo sapiens, A-375, 48 h, read-out: Anticancer (IC50) A375, MTT, 48 hours, average of three independent experiments
[7] = MTT, 48 hours, average of three independent experiments

Compound	IC50 ([1]; Homo sapiens, HEp-2, 48 h) [µM]	IC50 ([2]; Homo sapiens, HepG2, 48 h) [µM]	IC50 [3, 6] [µM]	IC50 ([4]; Homo sapiens, MCF7, 48 h) [µM]	IC50 [1, 7] [µM]	IC50 [2, 7] [µM]	IC50 ([5]; read-out: Anticancer (IC50) Vero, MTT, 48 hours, non-cancerous normal cell, average of three independent experiments) [µM]	IC50 ([3]; read-out: Anticancer (IC50) A375, MTT, 48 hours, average of three independent experiments) [µM]	IC50 [4, 7] [µM]	Cytotoxicity to non-cancerous cells (in words) [5]
Nc1c(-c2ccc([N+](=O)[O-])cc2)nc2cnccn12 [10c, 2-(4-Nitrophenyl)imidazo[1,2-a]pyrazin-3-amine]	45 ± 1.6	30 ± 1.43	24 ± 2.48	40 ± 3.8	–	–	–	–	–	–
CC(C)(C)Nc1c(-c2ccc([N+](=O)[O-])cc2)nc2ccccn12 [12a, N-(tert-Butyl)-2-(4-nitrophenyl)imidazo[1,2-a]pyridin-3-amine]	32 ± 5.5	30 ± 2.5	45 ± 2.5	55 ± 5.25	–	–	–	–	–	–
2-(2-Nitrophenyl)imidazo[1,2-a]pyrazin-3-amine [10l]	–	–	–	–	64 ± 2.45	32 ± 4.64	67 ± 4.54	27 ± 5	80 ± 4.53	–
COc1cccc2c1C(=O)c1c(O)c3c(c(O)c1C2=O)C[C@@](O)(C(=O)CO)C[C@@H]3O[C@H]1C[C@H](N)[C@H](O)[C@H](C)O1 [Doxorubicin, reference compound]	10 ± 0.5	1.5 ± 0.09	5.16	0.85 ± 0.02	–	–	–	–	–	–
CC(C)(C)Nc1c(-c2ccccc2[N+](=O)[O-])nc2ccccn12 [12e, N-(tert-Butyl)-2-(2-nitrophenyl)imidazo[1,2-a]pyridin-3-amine]	55 ± 0.4	62 ± 4.8	> 100	> 100	–	–	–	–	–	–
Nc1ccccc1-c1nc2cnccn2c1NC1CCCCC1 [10m, 2-(2-Aminophenyl)-N-cyclohexylimidazo[1,2-a]pyrazin-3-amine]	28 ± 4.28	20 ± 2.15	23 ± 1.5	44 ± 2.68	–	–	–	–	–	–
O=[N+]([O-])c1ccc(-c2nc3cnccn3c2NC2CCCCC2)cc1 [10j, N-Cyclohexyl-2-(4-nitrophenyl)imidazo[1,2-a]pyrazin-3-amine]	44 ± 6.4	40 ± 1.4	25 ± 5.41	24 ± 0.15	–	–	–	–	–	–
Nc1ccccc1-c1nc2cnccn2c1N [10g, 2-(2-Aminophenyl)imidazo[1,2-a]pyrazin-3-amine]	22 ± 2.15	25 ± 4.54	20 ± 5.8	30 ± 1.24	–	–	–	–	–	–
CC(C)(C)Nc1c(-c2ccccc2N)nc2cnccn12 [10f, 2-(2-Aminophenyl)-N-(tert-Butyl)imidazo[1,2-a]pyrazin-3-amine]	25 ± 5.2	20 ± 4.64	20 ± 1.57	26 ± 2.38	–	–	–	–	–	–
CN(C)c1ccc(-c2nc3ccccn3c2NC(C)(C)C)cc1 [12i, N-(tert-Butyl)-2-(4-(dimethylamino)phenyl)imidazo[1,2-a]pyridin-3-amine]	20 ± 2.7	19 ± 1.3	12 ± 0.7	17 ± 0.92	–	–	–	–	–	non-toxic to non-cancerous cells
Nc1ccc(-c2nc3cnccn3c2NC2CCCCC2)cc1 [10k, 2-(4-Aminophenyl)-N-cyclohexylimidazo[1,2-a]pyrazin-3-amine]	34 ± 4.56	28 ± 2.48	30 ± 1.5	65 ± 2.41	–	–	–	–	–	–
CN(C)c1ccc(-c2nc3cnccn3c2NC(C)(C)C)cc1 [10h, N-(tert-Butyl)-2-(4-(dimethylamino)phenyl)imidazo[1,2-a]pyrazin-3-amine]	45 ± 0.5	34 ± 5.5	30 ± 2.84	50 ± 6.41	–	–	–	–	–	–
Nc1c(-c2ccccc2[N+](=O)[O-])nc2ccccn12 [12g, 2-(2-Nitrophenyl)imidazo[1,2-a]pyridin-3-amine]	50 ± 5.2	> 100	62 ± 2.4	> 100	–	–	–	–	–	–
CC(C)(C)Nc1c(-c2ccc([N+](=O)[O-])cc2)nc2cnccn12 [10a, N-(tert-Butyl)-2-(4-nitrophenyl)imidazo[1,2-a]pyrazin-3-amine]	50 ± 3.42	40 ± 2.52	36 ± 3.1	> 100	–	–	–	–	–	–
Nc1ccc(-c2nc3cnccn3c2N)cc1 [10d, 2-(4-Aminophenyl)imidazo[1,2-a]pyrazin-3-amine]	38 ± 2.2	34 ± 2.64	25 ± 1.45	30 ± 3.32	–	–	–	–	–	–
Nc1ccc(-c2nc3ccccn3c2NC2CCCCC2)cc1 [12l, 2-(4-Aminophenyl)-N-cyclohexylimidazo[1,2-a]pyridin-3-amine]	20 ± 5.2	25 ± 0.2	30 ± 0.1	35 ± 1.5	–	–	–	–	–	–
CC(C)(C)Nc1c(-c2ccc(N)cc2)nc2ccccn12 [12b, 2-(4-Aminophenyl)-N-(tert-butyl)imidazo[1,2-a]pyridin-3-amine]	11 ± 0.8	13 ± 1.2	11 ± 0.07	11 ± 0.5	–	–	–	–	–	non-toxic to non-cancerous cells
Nc1ccccc1-c1nc2ccccn2c1N [12h, 2-(2-Aminophenyl)imidazo[1,2-a]pyridin-3-amine]	44 ± 1.4	54 ± 1.5	55 ± 1.5	61 ± 2.4	–	–	–	–	–	–
CC(C)(C)Nc1c(-c2ccc(N)cc2)nc2cnccn12 [10b, 2-(4-Aminophenyl)-N-(tert-butyl)imidazo[1,2-a]pyrazin-3-amine]	20 ± 1.64	18 ± 1.32	16 ± 0.96	21 ± 1.64	–	–	–	–	–	non-toxic to non-cancerous cells
Nc1c(-c2ccc([N+](=O)[O-])cc2)nc2ccccn12 [12c, 2-(4-Nitrophenyl)imidazo[1,2-a]pyridin-3-amine]	35 ± 2.4	48 ± 4.8	50 ± 1.8	> 100	–	–	–	–	–	–
CC(C)(C)Nc1c(-c2ccccc2N)nc2ccccn12 [12f, 2-(2-Aminophenyl)-N-(tert-butyl)imidazo[1,2-a]pyridin-3-amine]	28 ± 5	32 ± 0.1	28 ± 1.5	24 ± 5.8	–	–	–	–	–	–
CN(C)c1ccc(-c2nc3ccccn3c2N)cc1 [12j, 2-(4-(Dimethylamino)phenyl)imidazo[1,2-a]pyridin-3-amine]	45 ± 5	35 ± 4.8	25 ± 1.4	30 ± 5	–	–	–	–	–	–
Nc1ccc(-c2nc3ccccn3c2N)cc1 [12d, 2-(4-Aminophenyl)imidazo[1,2-a]pyridin-3-amine]	20 ± 5.8	35 ± 2.5	38 ± 2.4	50 ± 1.82	–	–	–	–	–	–
CN(C)c1ccc(-c2nc3cnccn3c2N)cc1 [10i, 2-(4-(Dimethylamino)phenyl)imidazo[1,2-a]pyrazin-3-amine]	28 ± 3.1	26 ± 0.9	16 ± 1.2	17 ± 0.52	–	–	–	–	–	non-toxic to non-cancerous cells
CC(C)(C)Nc1c(-c2ccccc2[N+](=O)[O-])nc2cnccn12 [10e, N-(tert-Butyl)-2-(2-nitrophenyl)imidazo[1,2-a]pyrazin-3-amine]	80 ± 1.37	40 ± 2.52	34 ± 3.2	100 ± 8.64	–	–	–	–	–	–
O=[N+]([O-])c1ccc(-c2nc3ccccn3c2NC2CCCCC2)cc1 [12k, N-Cyclohexyl-2-(4-nitrophenyl)imidazo[1,2-a]pyridin-3-amine]	30 ± 8	40 ± 1.5	41 ± 5	52 ± 0.8	–	–	–	–	–	–
